Screening results: PubChem BioAssay, The Scripps Research Institute Molecular Screening Center
STAT3 inh = IL-6 driven STAT3 reporter inhibitors, primary screen, U3A cells, luciferase, luminescence, MLSCN library; hit rate 0.89% among 190,000; IL-6 STAT3-luciferase reporter; host cell line lacks STAT1; inhibition, % at 5.5 µM; AID 862, 2007;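 active means inhibition above the mean inhibition across all screened compounds plus 3 SD, cut at about 44% in these data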;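 further: 0% = DMSO only wells and 100% = 100 µM nifuroxazide control wells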
STAT1 inh = STAT1 signaling inhibitors, primary screen, cell-based, HTS, luciferase reporter. NIH 3T3 STAT1-luciferase reporter, IFN-gamma, luminescence. hit rate 0.35% among 200,000. inhibition, % at 5.5 µM;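 active means inhibition above a set limit, the mean inhibition across all tested compounds plus 3 SD, cut at about 34% in these data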;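 further: 0% = IFN-gamma with DMSO and 100% = IFN-gamma with 300 µM nifuroxazide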
STAT3 act-1 = IL-6 driven STAT3 reporter potentiators, primary screen, U3A cells, luciferase, luminescence, MLSCN library; AID 871, 2007; hit rate 0.91% among 190,000; activation (% of control), % at 5.6 µM; IL-6 STAT3-luciferase reporter; 100% = signal with IL-6 EC80 alone;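 active means activation above the screen-wide mean of compound activation plus 3 SD, cut at about 130% in these data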;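 further: 0% = background luminescence of wells with medium and substrate only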
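Material: STAT1-lacking human U3A cells, STAT3 luciferase reporter | Benchmarks: IL-6-only wells as 100% reference | Probe or stimulus: IL-6 (33 ng/mL) | Timing: Compound 1 h, then IL-6 6 h at 37 °C | Detection: Luminescence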
PERK inh = block of dimerizer-induced PERK translation repression, primary screen, PERK inhibitor project, CHO PERK-DD cells, SEAP luminescence, HTS. Eukaryotic translation initiation factor 2-alpha kinase 3 (Homo sapiens), Q9NZJ5. CHO PERK-DD fusion, SEAP luminescence translation reporter. inhibition, % at 5.6 µM. hit rate 0.17% among 220,000. AID 1416, 2008;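 active means inhibition above the mean inhibition of all tested compounds plus 3 SD, set separately per screening campaign, cut at about 2.9% in these data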;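 further: PERK kinase domain activated by AP20187 dimerizer at 100 nM; 0% = DMSO with dimerizer and 100% = rapamycin at 8.4 µM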
Target sequence (Q9NZJ5 whole entry, looked up, the tested form may be a part): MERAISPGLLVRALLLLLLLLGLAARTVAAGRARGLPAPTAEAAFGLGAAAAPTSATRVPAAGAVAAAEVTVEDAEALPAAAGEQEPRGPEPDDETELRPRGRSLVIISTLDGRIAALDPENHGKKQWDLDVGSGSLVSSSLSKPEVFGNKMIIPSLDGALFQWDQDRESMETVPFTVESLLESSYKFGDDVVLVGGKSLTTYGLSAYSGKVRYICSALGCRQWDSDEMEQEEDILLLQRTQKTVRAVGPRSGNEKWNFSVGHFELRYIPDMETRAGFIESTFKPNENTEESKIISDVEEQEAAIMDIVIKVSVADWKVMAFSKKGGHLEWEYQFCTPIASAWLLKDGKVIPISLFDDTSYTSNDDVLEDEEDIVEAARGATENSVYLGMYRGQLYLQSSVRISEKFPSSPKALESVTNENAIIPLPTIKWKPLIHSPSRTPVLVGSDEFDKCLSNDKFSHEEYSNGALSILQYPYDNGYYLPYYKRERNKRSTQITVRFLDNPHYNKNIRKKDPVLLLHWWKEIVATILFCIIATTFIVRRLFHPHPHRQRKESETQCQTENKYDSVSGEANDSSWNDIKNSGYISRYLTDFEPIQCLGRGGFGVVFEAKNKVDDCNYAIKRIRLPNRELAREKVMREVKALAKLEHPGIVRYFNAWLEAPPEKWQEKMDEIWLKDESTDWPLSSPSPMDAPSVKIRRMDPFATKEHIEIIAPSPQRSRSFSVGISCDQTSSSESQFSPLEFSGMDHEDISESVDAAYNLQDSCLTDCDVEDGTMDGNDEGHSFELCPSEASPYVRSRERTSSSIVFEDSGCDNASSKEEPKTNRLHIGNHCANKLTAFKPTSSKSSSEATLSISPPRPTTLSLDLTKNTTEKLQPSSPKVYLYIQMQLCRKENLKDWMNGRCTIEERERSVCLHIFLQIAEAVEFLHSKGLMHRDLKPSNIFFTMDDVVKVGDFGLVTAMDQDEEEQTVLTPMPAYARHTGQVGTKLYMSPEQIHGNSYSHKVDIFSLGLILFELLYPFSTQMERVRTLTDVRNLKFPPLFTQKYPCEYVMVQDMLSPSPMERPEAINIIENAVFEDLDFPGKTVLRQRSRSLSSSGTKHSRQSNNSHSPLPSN
STAT3 act-2 = STAT3 reporter potentiators, retest of hits, confirmation, U3A cells, luciferase, luminescence; shares compounds with STAT3 act-1; IL-6 potentiation; U3A cells lack STAT1; 100 means same as IL-6 alone; potentiation (% of control), % at 5.7 µM; hit rate 64% among 1,200; AID 1267, 2008;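 active means percent activation of the STAT3 luciferase reporter above a set limit taken from the earlier primary screen, cut at about 130% in these data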;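 further: 0% = background signal of medium plus substrate and 100% = median of IL-6 with DMSO wells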
NFkB act STAT3ct = NF-kB reporter activators in human cells, counter-screen for STAT3 activator project; shares compounds with STAT3 act-1; NF-kappaB reporter activation; activation (% of control), % at 5.7 µM; hit rate 11% among 1,200; AID 1309, 2008; in the data active means activation above about 120%;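 further: reporter induced by TNF-alpha stimulation; 100% = median of stimulated DMSO wells and 0% = no signal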
STAT1 act STAT3c = STAT1 reporter activators, IFN-gamma induced, counter-screen for STAT3 activator project, cell-based, NIH 3T3, luciferase luminescence | AID 1318, 2008 | activation (% of control), % at 5.7 µM | NIH 3T3 STAT1-luciferase reporter | hit rate 13% among 1,200 | shares compounds with STAT3 act-1;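 active means activation above the solvent-only control well mean plus 3 SD, set per screening run, cut at about 120% in these data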;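 further: 100% = IFN-gamma with DMSO median signal so 100% means no change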
* hit, by the source's call. Rows were chosen to be rich in hits. Some 1.8% of all compounds tested hit in one or more screens of this group.

`O=C(O)c1ccc(NC2=C/C(=N/S(=O)(=O)c3ccccc3)c3ccccc3C2=O)cc1` gave STAT3 inh -55, STAT1 inh 19, STAT3 act-1 155*, PERK inh 1, STAT3 act-2 131, NFkB act STAT3ct 99 and STAT1 act STAT3c 101.
COc1ccc(N(C(C)=O)c2nc(C)cc(C)c2C#N)c(OC)c1 was read as STAT3 inh -60, STAT1 inh 0, STAT3 act-1 154*, PERK inh 0, STAT3 act-2 157*, NFkB act STAT3ct 103 and STAT1 act STAT3c 100.
Screening COc1cccc2c(Cl)c(CCCl)c(C)nc12 returned STAT3 inh 30, STAT1 inh -16, STAT3 act-1 77 and PERK inh 0.
For CC1=NN(c2ccc(Br)cc2)C(=O)/C1=C/c1cccs1 the results were STAT3 inh -94, STAT1 inh 15, STAT3 act-1 181*, PERK inh 0, STAT3 act-2 155*, NFkB act STAT3ct 99 and STAT1 act STAT3c 91.
`COc1ccc2[nH]c(C(O)(Cc3cccnc3)Cc3cccnc3)cc2c1` gave STAT3 inh 5, STAT1 inh -1, STAT3 act-1 98 and PERK inh 0.
O=C(Nc1nonc1-c1ccc(Cl)cc1)c1ccccc1 was read as STAT3 inh -11, STAT1 inh 0, STAT3 act-1 110 and PERK inh 1.
Cc1nnc(SCc2c(Cl)cccc2[N+](=O)[O-])s1 was read as STAT3 inh 19, STAT1 inh 1, STAT3 act-1 90 and PERK inh 2.
`CCOC(=O)C1CCN(c2nc(-c3ccc(Br)cc3)nc3ccccc23)CC1` gave STAT3 inh -40, STAT1 inh 5, STAT3 act-1 142*, PERK inh 1, STAT3 act-2 137*, NFkB act STAT3ct 98 and STAT1 act STAT3c 89.
CCn1c(N2CCN(CC(=O)c3c[nH]c4ccccc34)CC2)nc2c1c(=O)[nH]c(=O)n2C was read as STAT3 inh -47, STAT1 inh 8, STAT3 act-1 142*, PERK inh 1, STAT3 act-2 137*, NFkB act STAT3ct 110 and STAT1 act STAT3c 98.
`CC1(C)C(C=C(Cl)Cl)C1C(=O)N1CCN(Cc2ccccc2)CC1` (stereo not given) gave STAT3 inh -2, STAT1 inh 0, STAT3 act-1 105 and PERK inh 2.
`C=C(C)C1CC=C(C)/C(=N/NC(=O)CNc2ccc(OCC)cc2)C1` (stereo not given) gave STAT3 inh 16, STAT1 inh -10, STAT3 act-1 93 and PERK inh 0.
`Cc1ccc2cc(C#N)c(N3CCCC3)nc2c1C` gave STAT3 inh -46, STAT1 inh -8, STAT3 act-1 140*, PERK inh 1, STAT3 act-2 137*, NFkB act STAT3ct 117 and STAT1 act STAT3c 133*.
Screening CCOC(=O)c1[nH]c2ccccc2c1NC(=O)C(C)(C)C returned STAT3 inh 3, STAT1 inh 0, STAT3 act-1 102 and PERK inh 1.
`CCCNC(=O)Cn1c2ccccc2c2nc(=O)cc(C)n21` gave STAT3 inh -71, STAT1 inh 5, STAT3 act-1 170*, PERK inh 1, STAT3 act-2 158*, NFkB act STAT3ct 102 and STAT1 act STAT3c 94.
`Cc1ccc(S(=O)(=O)c2c(C)nn(C(C)(C)C)c2OC(=O)c2cccs2)cc1` gave STAT3 inh -43, STAT1 inh -24, STAT3 act-1 137*, PERK inh 0, STAT3 act-2 126, NFkB act STAT3ct 98 and STAT1 act STAT3c 105.
For COc1ccccc1NC(=O)c1[nH]c(C)c(C(C)=O)c1C the results were STAT3 inh -60, STAT1 inh 3, STAT3 act-1 162*, PERK inh -1, STAT3 act-2 158*, NFkB act STAT3ct 105 and STAT1 act STAT3c 97.
